One compound from ChEMBL document CHEMBL4706672 (J Med Chem, 2021) can be followed below.

Activity calls are given as the source filed them. The calls are words filed in the database; no cut-off is given here.

In experiment [1] the target is T1, Protein cereblon/Signal transducer and activator of transcription 3 (Homo sapiens, UniProt P40763+Q96SW2). Nature of the experiment: Protac activity at CRBN/STAT3 in human OVCAR-3 cells assessed as decrease in STAT3 expression at 2 to 10 uM incubated for 24 hrs in presence of proteasome inhibitor MG132 by western blot analysis. The following applies: dose 2-10 µM. Type of experiment: cell-based.

Experiment [2] deals with G1 to S phase transition protein 1 homolog GSPT1 (Homo sapiens). Nature of the experiment: Protac activity at CRBN/STAT3 in human BxPC-3 cells assessed as effect on GSPT1 protein expression level at 1 to 10 uM incubated for 16 hrs by western blot analysis. Particulars: dose 1-10 µM.
The target of experiment [3] is T1, Protein cereblon/Signal transducer and activator of transcription 3. The experiment is described as follows: Protac activity at CRBN/STAT3 in human OVCAR-3 cells assessed as decrease in STAT3 phosphorylation at 2 to 20 uM after 6 hrs by western blot analysis. It counts as cell-based. The following applies: dose 2-20 µM.
Experiment [4] shares this target. The experiment is described as follows: Protac activity at CRBN/STAT3 in human OVCAR-3 cells assessed as induction of STAT3 degradation at 1 to 20 uM incubated for 12 hrs in presence of competitive CRBN ligand pomalidomide by western blot analysis. It counts as cell-based. The following applies: dose 1-20 µM.
Experiment [5] concerns BXPC-3. Nature of the experiment: Antiproliferative activity against human BxPC-3 cells assessed as reduction in cell viability incubated for 3 days by MTT assay. It counts as functional, cell-based. Particulars: BXPC-3, 72 h.
The target of experiment [6] is T1, Protein cereblon/Signal transducer and activator of transcription 3. Nature of the experiment: Protac activity at CRBN/STAT3 in human OVCAR-3 cells assessed as depletion of STAT3 at 2 to 20 uM after 12 hrs by western blot analysis. It counts as cell-based. Particulars: dose 2-20 µM.
Experiment [7] can be described thus: Selectivity index, ratio of IC50 for antiproliferative activity against STAT3 knockout human OVCAR-3 cells to IC50 for wild type human OVCAR-3 cells. It counts as functional.
The test system of another experiment is OVCAR-3. Nature of the experiment: Antiproliferative activity against human OVCAR-3 cells assessed as reduction in cell viability incubated for 3 days by MTT assay. It counts as functional, cell-based. Particulars: OVCAR-3, 72 h. The method in brief:
(§1)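 MTT assay. Cells were seeded at 3000–6000/well and incubated overnight, then exposed to compound or DMSO vehicle for 3 days in RPMI-1640 or DMEM with 10% FBS at 37 °C, 5% CO2. MTT (3 mg/ml) was added for 3 h at 37 °C, formazan was dissolved in DMSO and absorbance read at 570 nm. IC50 from three independent experiments, mean ± SD.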

Experiment [8] concerns BXPC-3. The experiment is described as follows: Reduction in NQO1 levels in human BxPC-3 cells at 1 to 10 uM incubated for 16 hrs by western blot analysis. Type of experiment: functional, cell-based. Particulars: dose 1-10 µM. The procedure, abridged: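 BxPC-3 cells seeded at 500 × 10^3 per well in 6-well plates, treated 16 h. Sonication lysis at 4 °C in Tris/NaCl/Triton/SDS buffer pH 7.4 with protease and phosphatase inhibitors, BCA protein assay, SDS-PAGE, PVDF transfer. Probed for STAT3, pSTAT3 and NQO1 with GAPDH loading control; fluorescent secondary detection.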

For experiment [9], the target named is T1, Protein cereblon/Signal transducer and activator of transcription 3. The experiment is described as follows: Protac activity at CRBN/STAT3 in human BxPC-3 cells assessed as decrease in STAT3 expression level after 12 hrs by western blot analysis. Type of experiment: cell-based.
The target in experiment [10] is Protein cereblon/Signal transducer and activator of transcription 1-alpha/beta (Homo sapiens) (UniProt P42224+Q96SW2). Nature of the experiment: Protac activity at CRBN/STAT1 in human OVCAR-3 cells assessed as decrease in STAT1 expression levels at 2 to 20 uM after 12 hrs by western blot analysis. It counts as cell-based. Particulars: dose 2-20 µM.
For a further experiment, the system named is MIA PaCa-2. Nature of the experiment: Antiproliferative activity against human MIA PaCa-2 cells assessed as reduction in cell viability incubated for 3 days by MTT assay. Type of experiment: functional, cell-based. The following applies: MIA PaCa-2, 72 h. The procedure, abridged:
as §1

In experiment [11] the target is T1, Protein cereblon/Signal transducer and activator of transcription 3. The experiment is described as follows: Protac activity at CRBN/STAT3 in human BxPC-3 cells assessed as induction of STAT3 degradation at 1 to 5 uM after 12 hrs in presence of proteasome inhibitor bortezomib by western blot analysis. Type of experiment: cell-based. Particulars: dose 1-5 µM.

In the case of `O=C1CCC(N2C(=O)c3cccc(NCCOCCOCCNC(=O)c4cc5c(o4)C(=O)c4ccccc4C5=O)c3C2=O)C(=O)N1` (stereo not drawn), the outcome (in experiment [1]; in experiment [3]; in experiment [4]; in [6]; in the experiment with BXPC-3 [8]; in experiment [10]) was Active. In addition, the outcome in experiment [11] was Active. In addition, the outcome in experiment [2] was inactive. The half-inhibitory concentration (IC50) worked out at 4.3 µM with BXPC-3 [5], 0.3 µM in the experiment on OVCAR-3 and 1.3 µM in the experiment on MIA PaCa-2. Besides, the “Ratio IC50” value in experiment [7] was more than 6. For the same compound, in [9], the DC50 amounted to 7.8 µM.
